Experimental data reported in ChEMBL document CHEMBL4033651, “Exploration of flexible phenylpropylurea scaffold as novel cardiac myosin activators for the treatment of systolic heart failure” (Eur J Med Chem, 2017).
Values belong to the compound of their own block, whether it stands above or below them.

Experiments:
Bos taurus = species on record: Bos taurus; experiment: Activation of actin-stimulated bovine cardiac myosin S1 fragment ATPase activity in sarcomere at 10 uM after 10 mins by spectrophotometric analysis
How it was run: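 Bovine cardiac S1 myosin with actin thin filament complex at pCa 6.5, in 20 mM Tris HCl pH 7.5, 15 mM KCl, 6 mM MgCl2, 1 mM ATP. Compound at 10 μM, 10 min at room temperature. Stopped with Cytophos reagent; liberated phosphate read at 650 nm. % activity calculated relative to DMSO negative control, blank-corrected.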

[1] = Stability of the compound after 3 months by TLC analysis; format: physicochemical; conditions: 2191.5 h
Rattus norvegicus [2] = experiment: Positive inotropic activity in Sprague-Dawley rat heart assessed as ejection fraction at 2 to 16 ug/kg/min for 3 mins by echocardiographic analysis; format: functional
How it was run: (§1)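 Seven-week-old male Sprague-Dawley rats under 1.5 % isoflurane via nosecone. Drug given through a right internal jugular vein central line. Left ventricular fractional shortening and ejection fraction measured by echocardiography with and without sample, expressed as % increase.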

Gallus gallus = species on record: Gallus gallus; experiment: Activation of actin-stimulated chicken gizzard smooth muscle myosin S1 fragment ATPase activity at 100 uM after 10 mins by spectrophotometric analysis
How it was run: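 Chicken gizzard smooth muscle S1 myosin with actin plus tropomyosin at pCa 6.5, in 20 mM Tris HCl pH 7.5, 15 mM KCl, 6 mM MgCl2, 1 mM ATP. Compound at single 100 uM dose, 10 min at room temperature. Cytophos stop; phosphate read at 650 nm. % activity versus blank-corrected DMSO control.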

Oryctolagus cuniculus = species on record: Oryctolagus cuniculus; experiment: Activation of actin-stimulated rabbit psoas skeletal muscle myosin S1 fragment ATPase activity at 100 uM after 10 mins by spectrophotometric analysis
How it was run: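 Rabbit skeletal S1 myosin with actin thin filament complex at pCa 6.5, in 20 mM Tris HCl pH 7.5, 15 mM KCl, 6 mM MgCl2, 1 mM ATP. Compound at single 100 uM dose, 10 min at room temperature. Cytophos stop; phosphate read at 650 nm. % activity versus blank-corrected DMSO control.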

Rattus norvegicus [3] = experiment: Positive inotropic activity in Sprague-Dawley rat heart assessed as left ventricle fractional shortening at 2 to 16 ug/kg/min for 3 mins by echocardiographic analysis; format: functional; how it was run: as §1
Rattus norvegicus [4] = experiment: Effect on hemodynamic parameters in Sprague-Dawley rat heart assessed as dPdT max at 4 ug/kg/min (reference value: 4985 to 5214 mmHg/s); format: functional
Rattus norvegicus [5] = experiment: Effect on hemodynamic parameters in Sprague-Dawley rat heart assessed as dPdT min at 8 ug/kg/min (reference value: -5462 to -4611 mmHg/s); format: functional
Rattus norvegicus [6] = experiment: Positive inotropic activity in Sprague-Dawley rat heart assessed as left ventricular internal diameter end diastole at 4 ug/kg/min for 3 mins by echocardiographic analysis (reference value: 5.66 to 7.80 mm); format: functional
How it was run: (§2)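 Male Sprague-Dawley rats, seven weeks old, anaesthetised with 1.5 % isoflurane given by nosecone. Compound infused through the right internal jugular vein, used as a central venous line. Left ventricular dimensions measured by echocardiography.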

Rattus norvegicus [7] = experiment: Effect on hemodynamic parameters in Sprague-Dawley rat heart assessed as end-diastolic pressure at 8 ug/kg/min (reference value: 7.68 to 9.83 mmHg); format: functional
Rattus norvegicus [8] = experiment: Positive inotropic activity in Sprague-Dawley rat heart assessed as heart rate at 16 ug/kg/min for 3 mins by echocardiographic analysis (reference value: 281 to 347 bpm); format: functional
Rattus norvegicus [9] = experiment: Positive inotropic activity in Sprague-Dawley rat heart assessed as left ventricular posterior wall thickness end diastole at 16 ug/kg/min for 3 mins by echocardiographic analysis (reference value: 0.88 to 1.54 mm); format: functional; how it was run: as §2
Rattus norvegicus [10] = experiment: Positive inotropic activity in Sprague-Dawley rat heart assessed as fractional shortening at 4 ug/kg/min for 3 mins by echocardiographic analysis (reference value: 38.60 to 55.81%); format: functional; how it was run: as §1
Rattus norvegicus [11] = experiment: Positive inotropic activity in Sprague-Dawley rat heart assessed as ejection fraction at 8 ug/kg/min for 3 mins by echocardiographic analysis (reference value: 67.16 to 85.81%); format: functional; how it was run: as §1
Rattus norvegicus [12] = experiment: Positive inotropic activity in Sprague-Dawley rat heart assessed as ejection fraction at 16 ug/kg/min for 3 mins by echocardiographic analysis (reference value: 67.16 to 85.81%); format: functional; how it was run: as §1
Rattus norvegicus [13] = experiment: Positive inotropic activity in Sprague-Dawley rat heart assessed as fractional shortening at 8 ug/kg/min for 3 mins by echocardiographic analysis (reference value: 38.60 to 55.81%); format: functional; how it was run: as §1
Rattus norvegicus [14] = experiment: Effect on hemodynamic parameters in Sprague-Dawley rat heart assessed as dPdT max at 8 ug/kg/min (reference value: 4162 to 5214 mmHg/s); format: functional
Rattus norvegicus [15] = experiment: Positive inotropic activity in Sprague-Dawley rat heart assessed as ejection fraction at 4 ug/kg/min for 3 mins by echocardiographic analysis (reference value: 67.16 to 85.81%); format: functional; how it was run: as §1
Rattus norvegicus [16] = experiment: Positive inotropic activity in Sprague-Dawley rat heart assessed as heart rate at 8 ug/kg/min for 3 mins by echocardiographic analysis (reference value: 281 to 347 bpm); format: functional
Rattus norvegicus [17] = experiment: Effect on hemodynamic parameters in Sprague-Dawley rat heart assessed as heart rate at 4 ug/kg/min (reference value: 260 to 322 bpm); format: functional
Rattus norvegicus [18] = experiment: Effect on hemodynamic parameters in Sprague-Dawley rat heart assessed as heart rate at 8 ug/kg/min (reference value: 260 to 322 bpm); format: functional
Rattus norvegicus [19] = experiment: Effect on hemodynamic parameters in Sprague-Dawley rat heart assessed as end-systolic pressure at 8 ug/kg/min (reference value: 87.48 to 97.85 mmHg); format: functional
Rattus norvegicus [20] = experiment: Positive inotropic activity in Sprague-Dawley rat heart assessed as left ventricular posterior wall thickness end systole at 8 ug/kg/min for 3 mins by echocardiographic analysis (reference value: 2.07 to 2.46 mm); format: functional; how it was run: as §2
Rattus norvegicus [21] = experiment: Positive inotropic activity in Sprague-Dawley rat heart assessed as left ventricular internal diameter end diastole at 8 ug/kg/min for 3 mins by echocardiographic analysis (reference value: 5.66 to 7.80 mm); format: functional; how it was run: as §2
Rattus norvegicus [22] = experiment: Positive inotropic activity in Sprague-Dawley rat heart assessed as left ventricular internal diameter end diastole at 16 ug/kg/min for 3 mins by echocardiographic analysis (reference value: 5.66 to 7.80 mm); format: functional
Rattus norvegicus [23] = experiment: Positive inotropic activity in Sprague-Dawley rat heart assessed as left ventricular posterior wall thickness end systole at 4 ug/kg/min for 3 mins by echocardiographic analysis (reference value: 2.07 to 2.46 mm); format: functional; how it was run: as §2
Rattus norvegicus [24] = experiment: Effect on hemodynamic parameters in Sprague-Dawley rat heart assessed as end-diastolic pressure at 4 ug/kg/min (reference value: 7.68 to 9.83 mmHg); format: functional
Rattus norvegicus [25] = experiment: Positive inotropic activity in Sprague-Dawley rat heart assessed as heart rate at 4 ug/kg/min for 3 mins by echocardiographic analysis (reference value: 281 to 347 bpm); format: functional
Rattus norvegicus [26] = experiment: Positive inotropic activity in Sprague-Dawley rat heart assessed as left ventricular posterior wall thickness end systole at 16 ug/kg/min for 3 mins by echocardiographic analysis (reference value: 2.07 to 2.46 mm); format: functional; how it was run: as §2
Rattus norvegicus [27] = experiment: Positive inotropic activity in Sprague-Dawley rat heart assessed as left ventricular posterior wall thickness end diastole at 8 ug/kg/min for 3 mins by echocardiographic analysis (reference value: 0.88 to 1.54 mm); format: functional; how it was run: as §2
Rattus norvegicus [28] = experiment: Effect on hemodynamic parameters in Sprague-Dawley rat heart assessed as dPdT min at 4 ug/kg/min (reference value: -5462 to -4898 mmHg/s); format: functional
Rattus norvegicus [29] = experiment: Effect on hemodynamic parameters in Sprague-Dawley rat heart assessed as end-systolic pressure at 4 ug/kg/min (reference value: 94.65 to 97.85 mmHg); format: functional
Rattus norvegicus [30] = experiment: Positive inotropic activity in Sprague-Dawley rat heart assessed as left ventricular posterior wall thickness end diastole at 4 ug/kg/min for 3 mins by echocardiographic analysis (reference value: 0.88 to 1.54 mm); format: functional; how it was run: as §2
Rattus norvegicus [31] = experiment: Positive inotropic activity in Sprague-Dawley rat heart assessed as fractional shortening at 16 ug/kg/min for 3 mins by echocardiographic analysis (reference value: 38.60 to 55.81%); format: functional; how it was run: as §1
[32] = Solubility of the compound in water; format: physicochemical; conditions: buffer
How it was run: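 Final solution concentration measured by HPLC against three standards of known concentration.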

SMILES: O=C(CCCCc1ccccc1)NCCc1ccccc1
Activity (Bos taurus): 39.1%

SMILES: O=C(NCCCc1ccccc1)N1CCCC(c2ccccc2)C1 (stereo unspecified)
Activity (Bos taurus): 35.2%

SMILES: O=C(NCCCn1ccnc1)NCCc1ccccc1
Activity (Bos taurus): 32.6%

SMILES: O=C(NCCCc1ccccc1)NC1CCCCC1
Activity (Bos taurus): 20.3%

SMILES: O=C(NCCCc1ccccc1)NCCN1CCOCC1
Activity (Rattus norvegicus [2]): 15.65%
Activity (Gallus gallus): 3.1%
Activity (Oryctolagus cuniculus): -5.3%
Activity (Rattus norvegicus [3]): 24.79%
Activity (Bos taurus): 44%

SMILES: O=C(NCCCN1CCOCC1)NCCc1ccccc1
Activity (Bos taurus): 32.9%

SMILES: Cc1ccc2c(c1)C(=O)[C@]1(O)CCN(c3ccccc3)C1=N2
Activity (Gallus gallus): -35.7%
Activity (Oryctolagus cuniculus): -50.7%

SMILES: S=C(NCCCc1ccccc1)NCCc1ccccc1
Activity (Bos taurus): 10.3%

SMILES: O=C(NCCCc1ccccc1)Nc1ccccc1
Activity (Bos taurus): 46.2%

SMILES: CC(CCc1ccc(O)cc1)NCCc1ccc(O)c(O)c1 (stereo unspecified) [DOBUTAMINE]
Activity (Rattus norvegicus [4]): 6073 mmHg/s
Activity (Rattus norvegicus [5]): -4368 mmHg/s
Activity (Rattus norvegicus [6]): 6.98 mm
Activity (Rattus norvegicus [7]): 7.68 mmHg
Activity (Rattus norvegicus [8]): 421 bpm
Activity (Rattus norvegicus [9]): 1.16 mm
Activity (Rattus norvegicus [10]): 68.11%
Activity (Rattus norvegicus [11]): 96.79%
Activity (Rattus norvegicus [12]): 98.65%
Activity (Rattus norvegicus [13]): 75.91%
Activity (Rattus norvegicus [14]): 9314 mmHg/s
Activity (Rattus norvegicus [15]): 93.42%
Activity (Rattus norvegicus [16]): 416 bpm
Activity (Rattus norvegicus [17]): 270 bpm
Activity (Rattus norvegicus [18]): 309 bpm
Activity (Rattus norvegicus [19]): 103.12 mmHg
Activity (Rattus norvegicus [20]): 3.08 mm
Activity (Rattus norvegicus [21]): 6.93 mm
Activity (Rattus norvegicus [22]): 6.68 mm
Activity (Rattus norvegicus [23]): 2.93 mm
Activity (Rattus norvegicus [24]): 9.38 mmHg
Activity (Rattus norvegicus [25]): 393 bpm
Activity (Rattus norvegicus [26]): 3.59 mm
Activity (Rattus norvegicus [27]): 1.36 mm
Activity (Rattus norvegicus [28]): -4936 mmHg/s
Activity (Rattus norvegicus [29]): 96.65 mmHg
Activity (Rattus norvegicus [30]): 1.06 mm
Activity (Rattus norvegicus [31]): 82.57%

SMILES: O=C(NCCCc1ccccc1)NCC1CCCCC1
Activity (Bos taurus): 60.2%

SMILES: O=C(NCCc1ccccc1)N1CCC(c2ccccc2)CC1
solubility [32]: Insoluble
Activity (Bos taurus): 46.6%

SMILES: O=C(NCCCc1ccccc1)NCc1ccco1
Activity (Bos taurus): 36.7%

SMILES: O=S(=O)(NCCCc1ccccc1)NCCc1ccccc1
Activity (Bos taurus): 32.1%

SMILES: O=C(NCCCc1ccccc1)NCC1CCOCC1
Activity (Rattus norvegicus [2]): 13.1%
Activity (Gallus gallus): 5.1%
Activity (Oryctolagus cuniculus): 4.4%
Activity (Rattus norvegicus [3]): 20.5%
Activity (Bos taurus): 81.4%

SMILES: O=C(NCCCc1ccccc1)NCCc1ccccc1
Activity (Rattus norvegicus [2]): 12.15%
Activity (Gallus gallus): -4.7%
Activity (Oryctolagus cuniculus): -2.1%
Activity (Rattus norvegicus [3]): 18.9%
Activity (Bos taurus): 51.1%

SMILES: O=C(NCCCC1CCCCC1)NCCC1CCCCC1
Activity (Bos taurus): 44.4%

SMILES: O=C(NCCCc1ccccc1)NCCc1ccco1
Activity (Bos taurus): 30.6%

SMILES: c1ccc(CCCCNCCCc2ccccc2)cc1
Activity (Bos taurus): 11.9%

SMILES: O=C(NCCCCc1ccccc1)NCCN1CCOCC1
Activity (Bos taurus): 42.7%

SMILES: O=C(NCCCc1ccccc1)NCCC1CCCCC1
Activity (Bos taurus): 61.4%

SMILES: CN(CCCc1ccccc1)C(=O)N(C)CCc1ccccc1
Activity (Rattus norvegicus [2]): 3.41%
Activity (Rattus norvegicus [3]): 5.74%
Activity (Bos taurus): 72.4%

SMILES: O=C(NCCCc1ccccc1)NC1Cc2ccccc2C1
solubility [32]: Insoluble
Activity (Bos taurus): 61.9%

Continued, in another order:

Activity (Bos taurus): 29.6%
SMILES: O=C(NCCCc1ccccc1)NCCc1cccs1

Activity (Bos taurus): 30%
SMILES: O=C(NCCCc1ccccc1)NCCc1ccccn1

Activity (Bos taurus): 42.9%
Stability [1]: Unstable
SMILES: O=C(COCCc1ccccc1)COCc1ccccc1

Activity (Bos taurus): 36.6%
SMILES: O=C(NCCc1ccccc1)N1CCN(c2ccccc2)CC1

Activity (Bos taurus): 32.4%
SMILES: O=C(NCCCc1ccccc1)N1CCCC1c1ccccc1 (stereo unspecified)

Activity (Bos taurus): 37.9%
SMILES: O=C(NCCCC1CCCCC1)NCCc1ccccc1

Activity (Bos taurus): 45.5%
SMILES: O=C(NCCCc1ccccc1)NCCCc1ccccc1

Activity (Bos taurus): 1.6%
SMILES: c1ccc(CCCCCNCCc2ccccc2)cc1

Activity (Bos taurus): 47.6%
SMILES: O=C(NCCCc1ccccc1)NCc1cccs1

Activity (Bos taurus): 73%
SMILES: O=C(NCCCc1ccccc1)N1CCCCC1c1ccccc1 (stereo unspecified)
Activity (Rattus norvegicus [2]): 9.26%
Activity (Rattus norvegicus [3]): 13.32%

Activity (Bos taurus): 37.2%
SMILES: O=C(NCCCc1ccccc1)NCc1ccc2[nH]ccc2c1
